# Screens (PubChem BioAssay)
# Only some compounds are listed: those with a hit (about 2.9% of all), similar ones and a draw of the others.
# SIRT5 block = SIRT5 desuccinylase inhibitors, primary screen, biochemical, fluorescence imaging, single point, set 5 | inhibition, % at 15 µM | 330,000 compounds, 1.1% hits | AID 652115, 2013 | Purified SirT5, succinyl-peptide AMC, trypsin-coupled fluorescence; in the data active = inhibition above about 15%
# E-selectin induc = E-selectin induction in HUVECs, primary screen, imaging, HUVEC, immunofluorescence imaging, single point; normalized: neutral wells 0, TNF-alpha wells 100; activation, % at 7.58 µM; 260,000 compounds, 0.37% hits;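 active = mean E-selectin-positive cell signal at least 10% of the positive control, reached in at least 60% of replicates, without over 20% cell loss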
# Target sequence (P16581 whole entry, looked up): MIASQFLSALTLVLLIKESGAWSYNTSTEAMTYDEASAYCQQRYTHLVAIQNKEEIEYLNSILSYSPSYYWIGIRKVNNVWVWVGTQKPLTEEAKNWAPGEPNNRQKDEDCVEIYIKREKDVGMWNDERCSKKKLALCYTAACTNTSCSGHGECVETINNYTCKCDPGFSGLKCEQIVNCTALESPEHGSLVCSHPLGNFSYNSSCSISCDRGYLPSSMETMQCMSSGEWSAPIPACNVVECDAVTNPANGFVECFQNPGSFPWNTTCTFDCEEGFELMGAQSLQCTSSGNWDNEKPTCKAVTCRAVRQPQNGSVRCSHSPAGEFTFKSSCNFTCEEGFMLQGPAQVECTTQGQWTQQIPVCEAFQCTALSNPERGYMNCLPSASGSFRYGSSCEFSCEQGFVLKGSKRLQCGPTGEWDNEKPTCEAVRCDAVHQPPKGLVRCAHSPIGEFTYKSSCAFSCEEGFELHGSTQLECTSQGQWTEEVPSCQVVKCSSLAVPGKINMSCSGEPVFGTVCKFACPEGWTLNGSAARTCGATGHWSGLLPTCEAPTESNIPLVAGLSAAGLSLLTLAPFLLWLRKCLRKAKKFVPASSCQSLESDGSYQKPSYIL
#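 System: HUVEC / Compound: single concentration / Signal: immunofluorescence imaging / Read-out: percent E-selectin-positive cells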
# DENV2 CPE rescue = inhibitors of DENV2 cytopathic effect, primary screen, cell-based, plate reader, single concentration. 350,000 compounds, 1.7% hits. CPE inhibition, % at 9.99 µM. DENV2-infected cells, cytopathic effect rescue; in the data active = CPE inhibition above about 20%, passing the limit was not always enough; tested in BHK-21 cells;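 note: 0% = median of neutral control wells and 100% = median of positive control wells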
# Numbers without * were called inactive; / = no result given.
SMILES,SIRT5 block,E-selectin induc,DENV2 CPE rescue
COc1ccc(OC)c(C2CC(c3ccccc3)=NN2C(=S)Nc2ccccc2)c1 (configuration not stated),-7,0,-7
CNC[C@@H]1Oc2ccc(N)cc2C(=O)N([C@@H](C)CO)C[C@H]1C,/,0,-7
COc1ccc(NC(=O)N(C)C[C@@H]2Oc3c(NC(=O)Nc4ccc5c(c4)OCO5)cccc3C(=O)N([C@@H](C)CO)C[C@H]2C)cc1,0,/,3
COC(=O)CCC(=O)OC1(C)C(=O)C2=CN(Cc3ccc(OC)cc3)C(c3ccc(OC)cc3)=CC2=C(Br)C1=O (configuration not stated),/,0,23*
N#Cc1ccc(-c2ccc(C3[C@@H]4CN(Cc5ccccc5F)C[C@H]3N4)cc2)cc1 (some centres not stated),-2,0,-2
C[C@@H]1CN([C@@H](C)CO)C(=O)c2cc(-c3cncnc3)cnc2O[C@H]1CN(C)C(=O)Nc1ccc2c(c1)OCO2,-1,0,47*
CNC[C@@H]1Oc2ncc(-c3ccccc3)cc2C(=O)N([C@H](C)CO)C[C@@H]1C,-1,-1,2
CCCCCc1c(-c2ccccc2OC)ncn1CCc1ccccc1OC,/,0,26*
CCOc1ccccc1N1C(=O)CN(Cc2ccc(OC)c(OC)c2)C1=S,-1,0,3
Fc1cccc(Cc2c(-c3cccc(Br)c3)nc3ccc(Cl)cn23)c1,-7,0,14
C=CCn1c(CCC)nc2ccccc21,-6,0,3
CCC1CC(CSC(=N)N)OC1=O (configuration not stated),-9,3,-3
COc1ccccc1CN1[C@@H](CO)[C@@H](c2ccccc2)C12CN(C(C)=O)C2,-1,0,-5
C[C@H](CO)N1C[C@H](C)[C@@H](CN(C)C(=O)NC2CCCC2)Oc2cc(/C=C/c3ccccc3)ccc2S1(=O)=O,0,-4,11
Cc1cc(N2CCN(C)CC2)n2nc(-c3ccc(Cl)cc3)nc2n1,1,0,35*
C[C@@H]1C=CCCO[C@]12C(=O)N(Cc1ccc(F)cc1)c1cccc(Br)c12,0,0,-5
COc1cccc(NC(=O)N(C)C[C@@H]2OCc3cnnn3CCCC(=O)N([C@@H](C)CO)C[C@@H]2C)c1,3,0,79*
CC(C)NC(=O)N[C@H]1CC[C@H](CCNC(=O)C2CCC2)O[C@H]1CO,-1,0,6
O=C(COC(=O)/C=C/c1cccs1)Nc1cccc(S(=O)(=O)N2CCCC2)c1,15*,-2,-3
COc1ccc2c3c([nH]c2c1)[C@H](CO)NCC31CCN(C(=O)C2CCC2)CC1,0,0,3
CCOc1ccc(C(C(=O)NC(C)(C)C)N(CCOC)C(=O)CCC(=O)Nc2nccs2)cc1 (configuration not stated),1,0,3
O=C(O)CCSc1nnc(-c2cccnc2)n1-c1ccccc1,-3,/,/
COc1ccc(C=C2NC(=O)NC2=O)cc1O,/,0,3
O=C(NCCC(=O)N1CCCCC1)c1ccccc1Cl,-1,0,2
CCCCn1c(-c2ccc(Br)cc2F)nc2c1c(=O)[nH]c(=O)n2CC(C)C,2,/,4
SMILES,SIRT5 block,E-selectin induc,DENV2 CPE rescue
CCN1CCN(c2ccc(S(=O)(=O)N3CCCCC3)cc2NC(=O)c2ccc(C)c(C)c2)CC1,0,/,38*
C/C=C/c1ccccc1[C@@H]1[C@@H](C#N)N(C(=O)c2cccnc2)[C@H]1CO,/,0,-9
C[C@@H]1CN([C@@H](C)CO)C(=O)c2cc(NC(=O)CCC(F)(F)F)ccc2O[C@@H](C)CCCCO[C@@H]1CN(C)C(=O)Nc1cccc2ccccc12,/,0,-14
C[C@H](CO)N1C[C@H](C)[C@H](CN(C)S(C)(=O)=O)Oc2ccc(NS(=O)(=O)c3cccs3)cc2C1=O,9,1,14
C#CCNC(=O)C1=C[C@@H](c2ccc3c(c2)OCO3)C[C@@H](OCCCCO)O1,1,2,-14
C[C@H](CO)N1C[C@H](C)[C@H](CN(C)C(=O)Nc2ccc3c(c2)OCO3)Oc2ccc(N(C)C)cc2C1=O,-2,-15,3
CN1c2ccc(-c3ccccc3F)cc2[C@H]2[C@H](CCN2C(=O)NC2CCCCC2)[C@H]1CO,4,0,-10
COc1ccccc1C#Cc1ccc2c(c1)[C@@H]1[C@@H](CCN1C(=O)c1cccc(F)c1)[C@H](CO)N2,18*,0,-1
Nc1c(Cl)cc(C2=NCCn3nc4cc([N+](=O)[O-])ccc4c32)cc1Cl,0,0,1
